Assay results from ChEMBL document CHEMBL4825764, “Flavonoid Monomers as Potent, Nontoxic, and Selective Modulators of the Breast Cancer Resistance Protein (ABCG2)” (J Med Chem, 2021).
Activity calls are given as the source filed them. The rule behind the calls is not given here.

What was measured:
[1] = biological target: T1, Broad substrate specificity ATP-binding cassette transporter ABCG2 (Homo sapiens, UniProt Q9UNQ0); test: Inhibition of BCRP (unknown origin) expressed in HEK293/R2 cells assessed as fold increase in mitoxantrone accumulation at 1 uM after 4 days by flow cytometry analysis; type: cell-based; conditions: hek293/r2, 96 h, time 4 day
T1 sequence (Q9UNQ0 whole entry): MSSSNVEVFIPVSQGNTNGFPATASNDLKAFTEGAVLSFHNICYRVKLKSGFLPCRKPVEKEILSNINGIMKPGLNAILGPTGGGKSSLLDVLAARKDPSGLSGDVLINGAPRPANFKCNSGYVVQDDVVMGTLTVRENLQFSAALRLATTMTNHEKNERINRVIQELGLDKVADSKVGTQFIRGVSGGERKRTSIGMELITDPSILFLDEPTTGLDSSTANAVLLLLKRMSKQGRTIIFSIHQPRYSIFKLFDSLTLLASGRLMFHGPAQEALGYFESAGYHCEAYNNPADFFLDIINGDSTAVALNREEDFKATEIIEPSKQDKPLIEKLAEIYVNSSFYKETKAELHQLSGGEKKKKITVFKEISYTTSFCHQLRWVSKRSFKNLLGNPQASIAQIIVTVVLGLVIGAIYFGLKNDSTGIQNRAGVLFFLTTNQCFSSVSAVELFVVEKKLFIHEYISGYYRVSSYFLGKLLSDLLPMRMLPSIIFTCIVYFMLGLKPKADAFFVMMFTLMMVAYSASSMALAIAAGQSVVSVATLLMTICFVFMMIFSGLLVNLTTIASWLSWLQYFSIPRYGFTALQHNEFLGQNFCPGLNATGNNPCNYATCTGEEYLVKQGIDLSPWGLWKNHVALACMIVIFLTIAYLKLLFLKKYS
How it was run: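 HEK293/R2 cells were treated 4 days at 37 °C with 1 μM modulator or 0.1% DMSO, washed, then given the mitoxantrone accumulation assay with flow cytometry read-out. Data are relative to DMSO, N = 5 independent experiments.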

Homo sapiens [2] = species on record: Homo sapiens; test: Selectivity index, ratio of EC50 for inhibition of P-gp (unknown origin) expressed in LCC6MDR cells assessed as reversal of paclitaxel resistance to EC50 for inhibition of BCRP (unknown origin) transfected in HEK293/R2 cells assessed as reversal of topotecan resistance; type: cell-based
How it was run: (§1)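 Selectivity index is the EC50 against the other transporter's line divided by the EC50 in the BCRP line. All values come from 5-day MTS reversal assays. These use topotecan in HEK293/R2 (0–2000 nM) or MCF7-MX100 (0–100 μM), doxorubicin in 2008/MRP1, and paclitaxel in LCC6MDR, each with modulator at 0–1000 nM.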

Homo sapiens [3] = species on record: Homo sapiens; test: Selectivity index, ratio of EC50 for inhibition of P-gp (unknown origin) expressed in LCC6MDR cells assessed as reversal of paclitaxel resistance to EC50 for Inhibition of BCRP (unknown origin) expressed in MCF7/MX100 cells assessed as reversal of topotecan resistance; type: cell-based; how it was run: as §1
Homo sapiens [4] = species on record: Homo sapiens; test: Selectivity index, ratio of EC50 for inhibition of MRP1 (unknown origin) expressed in 2008/MRP1 cells assessed as reversal of doxorubicin resistance to EC50 for inhibition of BCRP (unknown origin) transfected in HEK293/R2 cells assessed as reversal of topotecan resistance; type: cell-based; how it was run: as §1
2008 = test: Selectivity index, ratio of EC50 for inhibition of MRP1 (unknown origin) expressed in 2008/MRP1 cells assessed as reversal of doxorubicin resistance to Inhibition of BCRP (unknown origin) expressed in MCF7/MX100 cells assessed as reversal of topotecan resistance; type: cell-based; conditions: Homo sapiens; how it was run: as §1
Homo sapiens [5] = species on record: Homo sapiens; test: Selectivity index, ratio of EC50 for inhibition of P-gp (unknown origin) expressed in LCC6MDR cells assessed as reversal of mitoxantrone resistance to EC50 for inhibition of BCRP (unknown origin) expressed in HEK293/R2 cells assessed as reversal of mitoxantrone resistance; type: cell-based
How it was run: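 Selectivity index is the EC50 in 2008/MRP1 or LCC6MDR divided by the EC50 in HEK293/R2. All three lines were measured by 5-day mitoxantrone co-incubation with modulator, with MTS/PMS read-out at 490 nm.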

[6] = biological target: T1, Broad substrate specificity ATP-binding cassette transporter ABCG2; test: Inhibition of BCRP (unknown origin) expressed in human HEK293/R2 cells assessed as increase in intracellular topotecan accumulation by measuring fold change at 1 uM after 2 hrs in presence of topotecan by flow cytometry analysis relative to control; type: cell-based; conditions: hek293/r2, 2 h
How it was run: (§2)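 5 × 10^5 HEK293/pcDNA3.1 or HEK293/R2 cells in 1 mL were incubated 2 hr at 37 °C with 50 μM topotecan or 5 μM mitoxantrone plus 1 or 2 μM modulator, with DMSO as the vehicle control. Cells were washed in cold PBS and resuspended in FACS buffer. Flow cytometry read FL1 (topotecan) or FL4 (mitoxantrone) over 50,000 events, normalized to wild-type cells.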

[7] = biological target: T1, Broad substrate specificity ATP-binding cassette transporter ABCG2; test: Inhibition of BCRP (unknown origin) expressed in human HEK293/R2 cells assessed as increase in intracellular topotecan accumulation by measuring fold change at 2 uM after 2 hrs in presence of topotecan by flow cytometry analysis relative to control; type: cell-based; conditions: hek293/r2, 2 h; how it was run: as §2
[8] = biological target: T1, Broad substrate specificity ATP-binding cassette transporter ABCG2; test: Inhibition of BCRP (unknown origin) expressed in human HEK293/R2 cells assessed as increase in intracellular mitoxantrone accumulation by measuring fold change at 2 uM after 2 hrs in presence of mitoxantrone by flow cytometry analysis relative to control; type: cell-based; conditions: hek293/r2, 2 h; how it was run: as §2
[9] = biological target: T1, Broad substrate specificity ATP-binding cassette transporter ABCG2; test: Inhibition of BCRP (unknown origin) expressed in wild type HEK293/pcDNA3.1 cells assessed as increase in intracellular topotecan accumulation at 1 to 2 uM after 2 hrs in presence of topotecan by flow cytometry analysis relative to control; type: cell-based; conditions: hek293, 2 h, dose 1-2 µM; how it was run: as §2
[10] = biological target: T1, Broad substrate specificity ATP-binding cassette transporter ABCG2; test: Inhibition of BCRP (unknown origin) expressed in wild type HEK293/pcDNA3.1 cells assessed as increase in intracellular mitoxantrone accumulation at 1 to 2 uM after 2 hrs in presence of mitoxantrone by flow cytometry analysis relative to control; type: cell-based; conditions: hek293, 2 h, dose 1-2 µM; how it was run: as §2
HEK293 = test: Effect on BCRP protein expression in human HEK293/R2 cells at 1 to 3 uM after 24 hrs by flow cytometric analysis; type: functional, cell-based; conditions: dose 1-3 µM
How it was run: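 HEK293/R2 and HEK293/pcDNA3.1 cells were exposed to 0, 1 or 3 μM compound for 24 hr, with 0.1–0.3% DMSO as solvent control. Cells were trypsinized and stained with FITC anti-human BCRP for 45 min at 4 °C, with an IgG2b-FITC isotype control. Surface signal was read by flow cytometry on FL1 over 50,000 events.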

[11] = biological target: T1, Broad substrate specificity ATP-binding cassette transporter ABCG2; test: Inhibition of BCRP (unknown origin) expressed in HEK293/R2 cells assessed as reduction in BCRP protein level at 1 uM after 4 days by Western blot analysis; conditions: hek293/r2, 96 h
BCRP (ABCG2) ATPase = biological target: T2, BCRP (ABCG2) ATPase (Homo sapiens, UniProt Q9UNQ0); test: Effect on vanadate sensitive BCRP ATPase activity in human S1-M1-80 cell membranes preincubated for 30 mins followed by ATP addition and measured after 1 hr by colorimetric assay
T2 sequence (Q9UNQ0 whole entry): T1 sequence (Q9UNQ0 whole entry)

fold change (FC) [6]: 8.1
fold change (FC) [7]: 6.8
inhibition (INH) [9]: Not Active
inhibition (INH) [11]: Not Active
activity at 1 h (BCRP (ABCG2) ATPase): 120%
Compound: COC(=O)c1cccc(COc2c(-c3ccc(OCCCCc4cn(Cc5ccccc5)nn4)cc3)oc3ccccc3c2=O)c1
fold change (FC) [1]: 3.8
Ratio EC50 (Homo sapiens [2]): 96
Ratio EC50 (Homo sapiens [3]): 112
Ratio EC50 (Homo sapiens [4]): 143
Ratio EC50 2008: 167
Ratio EC50 (Homo sapiens [5]): 52
fold change (FC) [8]: 5.7
inhibition (INH) [10]: Not Active
Activity (HEK293): inactive
